In ChEMBL document CHEMBL3351505, “Ultrasound-assisted synthesis of novel 1,2,3-triazoles coupled diaryl sulfone moieties by the CuAAC reaction, and biological evaluation of them as antioxidant and antimicrobial agents” (Eur J Med Chem, 2014):
In brackets after ≈: the same amount, converted by molar mass. Activity calls are given as the source filed them. The rule behind the calls is not given here.

How the values were obtained:
[1] = Antioxidant activity assessed as DPPH free radical scavenging activity by spectrophotometric assay; type: physicochemical
How it was run: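 Sample solutions at several concentrations were added to 0.004% DPPH in methanol and incubated 60 min in the dark. Absorbance was read at 517 nm against a blank. Inhibition % = (A_blank − A_sample)/A_blank × 100, where the control contained all reagents except the test compound.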

[2] = test system: Priestia megaterium; experiment: Antibacterial activity against Bacillus megaterium ATCC 9885 after 24 hrs by two fold serial dilution method; type: functional
[3] = test system: Micrococcus luteus; experiment: Antibacterial activity against Sarcina lutea using 100 uL of test compound after 24 hrs by agar well diffusion method; type: functional
How it was run: (§1)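 Agar well diffusion. Nutrient agar was spread with bacterial suspension at 1×10⁸ CFU/mL, and 10 mm wells were cut. Wells were loaded with compound solution made at 200 mg per 1 mL DMSO. Plates were incubated 24 h at 37 °C and inhibition zones were measured. DMSO served as the negative control.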

[4] = test system: Candida albicans; experiment: Antifungal activity against Candida albicans NRRL Y-477 using 100 uL of test compound after 48 hrs by agar well diffusion method; type: functional
How it was run: (§2)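 Agar well diffusion. Sabouraud dextrose agar was spread with yeast or fungal suspension at 1×10⁶ CFU/mL, and 10 mm wells were cut. Wells were loaded with compound solution made at 200 mg per 1 mL DMSO. Plates were incubated 48 h at 28 °C and inhibition zones were measured. DMSO served as the negative control.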

[5] = test system: Klebsiella pneumoniae; experiment: Antibacterial activity against Klebsiella pneumoniae ATCC 13883 using 100 uL of test compound after 24 hrs by agar well diffusion method; type: functional; how it was run: as §1
[6] = test system: Escherichia coli; experiment: Antibacterial activity against Escherichia coli ATCC 25922 using 100 uL of test compound after 24 hrs by agar well diffusion method; type: functional; how it was run: as §1
[7] = test system: Pseudomonas aeruginosa; experiment: Antibacterial activity against Pseudomonas aeruginosa ATCC 27953 after 24 hrs by two fold serial dilution method; type: functional
[8] = test system: Klebsiella pneumoniae; experiment: Antibacterial activity against Klebsiella pneumoniae ATCC 13883 after 24 hrs by two fold serial dilution method; type: functional
[9] = test system: Bacillus subtilis; experiment: Antibacterial activity against Bacillus subtilis ATCC 6633 using 100 uL of test compound after 24 hrs by agar well diffusion method; type: functional; how it was run: as §1
[10] = test system: Escherichia coli; experiment: Antibacterial activity against Escherichia coli ATCC 25922 after 24 hrs by two fold serial dilution method; type: functional
[11] = test system: Staphylococcus aureus; experiment: Antibacterial activity against Staphylococcus aureus ATCC 29213 after 24 hrs by two fold serial dilution method; type: functional
[12] = test system: Saccharomyces cerevisiae; experiment: Antifungal activity against Saccharomyces cerevisiae using 100 uL of test compound after 48 hrs by agar well diffusion method; type: functional; how it was run: as §2
[13] = test system: Bacillus subtilis; experiment: Antibacterial activity against Bacillus subtilis ATCC 6633 after 24 hrs by two fold serial dilution method; type: functional
[14] = test system: Priestia megaterium; experiment: Antibacterial activity against Bacillus megaterium ATCC 9885 using 100 uL of test compound after 24 hrs by agar well diffusion method; type: functional; how it was run: as §1
[15] = test system: Aspergillus niger; experiment: Antifungal activity against Aspergillus niger using 100 uL of test compound after 48 hrs by agar well diffusion method; type: functional; how it was run: as §2
[16] = test system: Micrococcus luteus; experiment: Antibacterial activity against Sarcina lutea after 24 hrs by two fold serial dilution method; type: functional
[17] = test system: Saccharomyces cerevisiae; experiment: Antifungal activity against Saccharomyces cerevisiae after 48 hrs by two fold serial dilution method; type: functional
How it was run: (§3)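 Two-fold serial broth dilution in a suitable broth, run only on compounds giving inhibition zones of at least 16 mm. Final concentrations were […]. Each 5 mL received 0.1 mL inoculum and was incubated 48 h at 28 °C. MIC was the lowest concentration without growth.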

[18] = test system: Pseudomonas aeruginosa; experiment: Antibacterial activity against Pseudomonas aeruginosa ATCC 27953 using 100 uL of test compound after 24 hrs by agar well diffusion method; type: functional; how it was run: as §1
[19] = test system: Candida albicans; experiment: Antifungal activity against Candida albicans NRRL Y-477 after 48 hrs by two fold serial dilution method; type: functional; how it was run: as §3
[20] = test system: Aspergillus niger; experiment: Antifungal activity against Aspergillus niger after 48 hrs by two fold serial dilution method; type: functional; how it was run: as §3
[21] = test system: Staphylococcus aureus; experiment: Antibacterial activity against Staphylococcus aureus ATCC 29213 using 100 uL of test compound after 24 hrs by agar well diffusion method; type: functional; how it was run: as §1

Structure (SMILES) | IC50 [1] | diameter of the inhibition zone (DIZ) [3] | diameter of the inhibition zone (DIZ) [4] [mm] | diameter of the inhibition zone (DIZ) [5] [mm] | diameter of the inhibition zone (DIZ) [6] [mm] | MIC [7] | diameter of the inhibition zone (DIZ) [9] | MIC ([11]; ATCC 29213, 24 h) [µg/mL] | diameter of the inhibition zone (DIZ) [12] | MIC ([13]; ATCC 6633, 24 h) [µg/mL] | diameter of the inhibition zone (DIZ) [14] | diameter of the inhibition zone (DIZ) [15] [mm] | MIC [16] | MIC [17] | diameter of the inhibition zone (DIZ) [18] [mm] | MIC [19] | MIC [20] [µg/mL] | diameter of the inhibition zone (DIZ) [21] | MIC ([8]; ATCC 13883, 24 h) [µg/mL] | MIC ([10]; ATCC 25922, 24 h) [µg/mL] | also measured
CC(O)(Cc1cn(CC(=O)c2ccccc2)nn1)c1ccc(S(=O)(=O)c2ccccc2)cc1 (configuration not stated) | 600 µg/mL (≈ 1300 µM) | 22 mm | 15 | 13 | 14 | 200 µg/mL (≈ 433 µM) | 19 mm | 200 (≈ 433 µM) | 14 mm | 200 (≈ 433 µM) | 15 mm | 32 | 200 µg/mL (≈ 433 µM) | inactive | 19 | inactive | 50 (≈ 108 µM) | 18 mm | – | – | MIC [2]: inactive; MIC [8]: inactive; MIC [10]: inactive
O=C(Cn1cc(COC(Cc2cn(CC(=O)c3ccccc3)nn2)c2ccc(S(=O)(=O)c3ccccc3)cc2)nn1)c1ccccc1 (configuration not stated) | 175 µg/mL (≈ 271 µM) | 24 mm | 23 | 15 | 20 | 100 µg/mL (≈ 155 µM) | 17 mm | 100 (≈ 155 µM) | 22 mm | 200 (≈ 309 µM) | 20 mm | 20 | 100 µg/mL (≈ 155 µM) | 200 µg/mL (≈ 309 µM) | 23 | – | 200 (≈ 309 µM) | 24 mm | 100 (≈ 155 µM) | 200 (≈ 309 µM) | MIC ([2]; ATCC 9885, 24 h): 200 µg/mL (≈ 309 µM); MIC ([19]; NRRL Y-477, 48 h): 200 µg/mL (≈ 309 µM)
CC(O)(Cc1cn(CC(=O)c2ccc(S(=O)(=O)c3ccccc3)cc2)nn1)c1ccc(S(=O)(=O)c2ccccc2)cc1 (configuration not stated) | 20 µg/mL (≈ 33.2 µM) | 14 mm | 15 | 18 | 19 | inactive | inactive | – | 17 mm | – | 17 mm | 32 | inactive | 200 µg/mL (≈ 332 µM) | 15 | inactive | 50 (≈ 83.1 µM) | inactive | 200 (≈ 332 µM) | 200 (≈ 332 µM) | MIC ([2]; ATCC 9885, 24 h): 200 µg/mL (≈ 332 µM); MIC [11]: inactive; MIC [13]: inactive
CC(O)(Cc1cn(CC(=O)c2ccc(Br)cc2)nn1)c1ccc(S(=O)(=O)c2ccccc2)cc1 (configuration not stated) | 800 µg/mL (≈ 1480 µM) | inactive | 15 | 19 | 17 | 200 µg/mL (≈ 370 µM) | 17 mm | 200 (≈ 370 µM) | 14 mm | 200 (≈ 370 µM) | inactive | 20 | inactive | inactive | 19 | inactive | 200 (≈ 370 µM) | 17 mm | 200 (≈ 370 µM) | 200 (≈ 370 µM) | MIC [2]: inactive
O=C(Cn1cc(CC(O)c2ccc(S(=O)(=O)c3ccccc3)cc2)nn1)c1ccc(Br)cc1 (configuration not stated) | 500 µg/mL (≈ 950 µM) | 20 mm | 20 | 24 | 22 | 100 µg/mL (≈ 190 µM) | 14 mm | 200 (≈ 380 µM) | 17 mm | – | 19 mm | 30 | 200 µg/mL (≈ 380 µM) | 200 µg/mL (≈ 380 µM) | 25 | – | 50 (≈ 95 µM) | 22 mm | 100 (≈ 190 µM) | 200 (≈ 380 µM) | MIC ([2]; ATCC 9885, 24 h): 200 µg/mL (≈ 380 µM); MIC [13]: inactive; MIC ([19]; NRRL Y-477, 48 h): 200 µg/mL (≈ 380 µM)
O=C(Cn1cc(CC(O)c2ccc(S(=O)(=O)c3ccccc3)cc2)nn1)c1ccccc1 (configuration not stated) | 425 µg/mL (≈ 950 µM) | 20 mm | 12 | 22 | 17 | 200 µg/mL (≈ 447 µM) | 19 mm | – | inactive | 200 (≈ 447 µM) | inactive | 29 | 200 µg/mL (≈ 447 µM) | inactive | 20 | inactive | 100 (≈ 223 µM) | 14 mm | 200 (≈ 447 µM) | 200 (≈ 447 µM) | MIC [2]: inactive; MIC [11]: inactive
CC(Cc1cn(CC(=O)c2ccc(Br)cc2)nn1)(OCc1cn(CC(=O)c2ccc(Br)cc2)nn1)c1ccc(S(=O)(=O)c2ccccc2)cc1 (configuration not stated) | Not Active | 24 mm | 15 | 26 | 24 | 100 µg/mL (≈ 122 µM) | 14 mm | 100 (≈ 122 µM) | 14 mm | – | 23 mm | 32 | 100 µg/mL (≈ 122 µM) | inactive | 26 | inactive | 25 (≈ 30.5 µM) | 24 mm | 100 (≈ 122 µM) | 100 (≈ 122 µM) | MIC ([2]; ATCC 9885, 24 h): 100 µg/mL (≈ 122 µM); MIC [13]: inactive
